# Results taken from ChEMBL document CHEMBL3853279, “Tadehaginosides A-J, Phenylpropanoid Glucosides from Tadehagi triquetrum, Enhance Glucose Uptake via the Upregulation of PPARγ and GLUT-4 in C2C12 Myotubes” (J Nat Prod, 2016).
# The source made the active and inactive calls. The calls are words filed in the database; no cut-off is given here.
# Assays:
# [1] = molecular target: T1, Peroxisome proliferator-activated receptor gamma (Mus musculus) (UniProt P37238); test: Transactivation of PPARgamma in mouse C2C12 cells assessed as increase in GLUT-4 mediated 2-NBDG uptake at 10 uM after 6 hrs by fluorescence assay; assay type: cell-based
# T1 sequence (whole entry): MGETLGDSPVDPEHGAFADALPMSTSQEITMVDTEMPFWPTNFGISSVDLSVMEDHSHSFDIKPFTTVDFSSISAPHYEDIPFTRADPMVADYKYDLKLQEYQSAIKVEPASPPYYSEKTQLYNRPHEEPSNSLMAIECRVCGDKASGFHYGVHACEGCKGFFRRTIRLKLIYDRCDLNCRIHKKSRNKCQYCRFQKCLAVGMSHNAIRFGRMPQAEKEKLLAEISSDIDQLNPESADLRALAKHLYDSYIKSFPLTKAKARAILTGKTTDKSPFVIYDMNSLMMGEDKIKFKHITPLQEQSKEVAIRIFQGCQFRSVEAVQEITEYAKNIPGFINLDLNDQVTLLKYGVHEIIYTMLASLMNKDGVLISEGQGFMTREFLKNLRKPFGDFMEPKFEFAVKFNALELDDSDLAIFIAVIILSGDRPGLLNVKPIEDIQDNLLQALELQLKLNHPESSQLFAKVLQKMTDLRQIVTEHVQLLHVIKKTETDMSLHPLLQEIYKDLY
# Method in brief: (§1)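 Uptake was run in C2C12 myotubes (4 days in DMEM/1% FBS) kept in serum-free DMEM. 2-NBDG 10 μM and compound (DMSO solution) were added together for the stated time. Medium was then discarded, and cells were washed twice with PBS and scraped in ice-cold PBS. Cell-associated 2-NBDG was read by fluorescence at Ex/Em 475/550 nm, under basal or insulin-stimulated conditions.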
# [2] = molecular target: T1, Peroxisome proliferator-activated receptor gamma (Mus musculus); test: Transactivation of PPARgamma in mouse C2C12 cells assessed as increase in GLUT-4 mediated 2-NBDG uptake at 10 uM after 2 to 8 hrs by fluorescence assay; assay type: cell-based; method in brief: as §1
# [3] = molecular target: T1, Peroxisome proliferator-activated receptor gamma (Mus musculus); test: Transactivation of PPARgamma in mouse C2C12 cells assessed as increase in GLUT-4 mediated 2-NBDG uptake at 5 to 20 uM at 4 hrs by fluorescence assay; assay type: cell-based; method in brief: as §1
# Mus musculus = organism: Mus musculus; test: Cytotoxicity against mouse C2C12 cells assessed as cell viability at 1 to 20 uM after 4 hrs by MTT assay; assay type: toxicity, cell-based; details: c2c12, 4 h
# Method in brief: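 C2C12 myoblasts differentiated to myotubes in DMEM with 1% FBS, changed daily for 4 days, then seeded in 96-well plates. Cells were exposed to test compound for 4 h, with digitonin 100 μg/mL as positive control. MTT reagent was added, then DMSO, and absorbance was read at 565 nm as viability.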
# [4] = molecular target: T1, Peroxisome proliferator-activated receptor gamma (Mus musculus); test: Transactivation of PPARgamma in mouse C2C12 cells assessed as increase in GLUT-4 levels in at 1 to 10 uM after 6 hrs by ELISA; assay type: cell-based
# Method in brief: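 Myotubes were differentiated from C2C12 myoblasts over 4 days in DMEM plus 1% FBS, then treated 6 h in serum-free DMEM at 1 and 10 μM, with rosiglitazone 10 μM as reference. Cells were PBS-washed and lysed, and lysates were spun 20 min at 13000g, 4 °C. GLUT-4 in the supernatant was quantified by mouse GLUT-4 ELISA.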
# [5] = molecular target: T1, Peroxisome proliferator-activated receptor gamma (Mus musculus); test: Transactivation of PPARgamma in mouse C2C12 cells at 1 to 10 uM after 24 hrs by DR-1 luciferase reporter gene assay; assay type: cell-based
# Method in brief: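 C2C12 myotubes were transiently co-transfected with a DR-1 luciferase reporter and a PPARγ expression vector. Six hours after transfection, the medium was replaced with fresh medium containing the agonist. Luciferase activity was measured 24 h later by kit assay.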
# [6] = molecular target: T1, Peroxisome proliferator-activated receptor gamma (Mus musculus); test: Transactivation of PPARgamma in mouse C2C12 cells assessed as increase in GLUT-4 mediated 2-NBDG uptake at 4 hrs by fluorescence assay; assay type: cell-based; method in brief: as §1
# [7] = molecular target: T1, Peroxisome proliferator-activated receptor gamma (Mus musculus); test: Transactivation of PPARgamma in mouse C2C12 cells assessed as increase in GLUT-4 mediated insulin-induced 2-NBDG uptake at 4 hrs by fluorescence assay; assay type: cell-based; method in brief: as §1
Activity [1],SMILES,further results
Active,CC(=O)c1c(O)cc(O)cc1O[C@@H]1O[C@H](COC(=O)/C=C\c2ccc(O)cc2)[C@@H](O)[C@H](O)[C@H]1O,
Active,O=C(/C=C\c1ccc(O)cc1)O[C@H]1[C@H](Oc2cc(O)cc(O)c2)O[C@H](CO)[C@@H](O)[C@@H]1O,
Active,O=C(/C=C/c1ccc(O)cc1)O[C@@H]1[C@@H](O)[C@H](Oc2cc(O)cc(O)c2)O[C@H](CO)[C@H]1O,
Active,CC(=O)c1c(O)cc(O)cc1O[C@@H]1O[C@H](COC(=O)/C=C/c2ccc(O)cc2)[C@@H](O)[C@H](O)[C@H]1O,
Active,O=C(OC[C@H]1O[C@@H](Oc2cc(O)cc(O)c2)[C@H](O)[C@@H](O)[C@@H]1O)[C@H]1[C@H](C(=O)OC[C@H]2O[C@@H](Oc3cc(O)cc(O)c3)[C@H](O)[C@@H](O)[C@@H]2O)[C@H](c2ccc(O)cc2)[C@H]1c1ccc(O)cc1,
Active,O=C(/C=C/c1ccc(O)cc1)OC[C@H]1O[C@@H](Oc2cc(O)cc(O)c2)[C@H](O)[C@@H](O)[C@@H]1O,
Active,O=C(OC[C@H]1O[C@@H](Oc2cc(O)cc(O)c2)[C@H](O)[C@@H](O)[C@@H]1O)[C@H]1[C@H](c2ccc(O)cc2)[C@H](C(=O)OC[C@H]2O[C@@H](Oc3cc(O)cc(O)c3)[C@H](O)[C@@H](O)[C@@H]2O)[C@H]1c1ccc(O)cc1,Activity [2]: Active; Activity [3]: Active; Activity (Mus musculus): Non-Toxic; Activity [4]: Active; Activity [5]: Active; Activity [6]: Dose-dependent effect; Activity [7]: Dose-dependent effect
Active,O=C(/C=C/c1ccc(O)cc1)O[C@H]1[C@H](Oc2cc(O)cc(O)c2)O[C@H](CO)[C@@H](O)[C@@H]1O,
Active,O=C(/C=C/c1ccc(O)cc1)O[C@H]1[C@H](O)[C@@H](O)[C@H](Oc2cc(O)cc(O)c2)O[C@@H]1CO,
